We go through nine molecules from ChEMBL document CHEMBL4825737, “Design, synthesis, and biological evaluation of novel 6-(pyridin-3-yl) quinazolin-4(3H)-one derivatives as potential anticancer agents via PI3K inhibition” (Bioorg Med Chem, 2021).

SMILES strings stand for the structures. Calls of active or inactive are those of the source. No cut-off for these calls is given here.

The subject of experiment [1] is HCC827. The experiment in a line: Antiproliferative activity against human HCC827 cells assessed as reduction in cell viability measured after 72 hrs by flow cytometry analysis. Type of experiment: functional, cell-based. The settings on record: HCC827, 72 h. An outline of the steps: (§1)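 Cells in RPMI 1640 with 10% FBS and penicillin/streptomycin/amphotericin B, seeded at 2.5–3 × 10⁴ per well. Grown adherent in fresh medium for 24 h, then exposed to a range of compound concentrations for 72 h. Living cell numbers counted by flow cytometry; IC50 calculated. Mean ± SD from three experiments.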
In general terms: In flow cytometry, cells or beads pass a laser one at a time.

A short description of experiment [2]: Antiproliferative activity against human LM3 cells assessed as reduction in cell viability measured after 72 hrs by flow cytometry analysis. Type of experiment: functional, cell-based. The settings on record: GILM3, 72 h. Put shortly:
as §1

For experiment [3], the system named is SH-SY5Y. As to the kind of experiment: Antiproliferative activity against human SH-SY5Y assessed as reduction in cell viability measured after 72 hrs by flow cytometry analysis. Type of experiment: functional, cell-based. An outline of the steps:
as §1

In experiment [4] the test system is HEL. The experiment in a line: Antiproliferative activity against human HEL cells assessed as reduction in cell viability measured after 72 hrs by flow cytometry analysis. Type of experiment: functional, cell-based. Put shortly:
as §1

For experiment [5], the system named is L02. As to the kind of experiment: Antiproliferative activity against human HL7702 cells assessed as reduction in cell viability measured after 72 hrs by flow cytometry analysis. Type of experiment: functional, cell-based. Particulars: L02, 72 h. An outline of the steps: as §1
Experiment [6] can be described thus: Inhibition of PI3K in human HCC827 cells assessed as decrease in phosphorylation incubated for 24 hrs by cell PI3 kinase activity photometric assay. Type of experiment: cell-based. Particulars: HCC827, 24 h. An outline of the steps: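 Human NSCLC HCC827 cells grown in RPMI 1640 with 10% FBS and antibiotics-antimycotics, exposed to a range of concentrations for 24 h. Cells washed with Reagent A, lysed with Reagent B, protein measured by Bradford, then 100 μg lysate protein per group used in a cell PI3K assay kit for kinase activity. IC50 given as mean ± SD of three separate experiments.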

Experiment [7] deals with HCC827. As to the kind of experiment: Induction of apoptosis in human HCC827 cells assessed as early apoptotic cells at 1 uM incubated for 48 hrs by annexin V-FITC and propidium iodide staining based flow cytometry analysis (reference value: 2.69%). Type of experiment: functional.
Experiment [8] deals with HCC827. The experiment in a line: Induction of apoptosis in human HCC827 cells assessed as viable cells at 1 uM incubated for 48 hrs by annexin V-FITC and propidium iodide staining based flow cytometry analysis (reference value: 94.16%). Particulars: read-out: Activity. Type of experiment: functional.
In experiment [9] the test system is HCC827. The experiment in a line: Inhibition of PI3K signalling in human HCC827 cells assessed as decrease in phosphorylation of Akt at Ser473 at 1 to 4 uM incubated for 24 hrs by Western blot analysis. Type of experiment: cell-based. Particulars: dose 1-4 µM. An outline of the steps:
(§2)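 HCC827 cells treated with different compound concentrations for 24 h. Phospho-protein levels measured by Western blot. Mean ± SD from three parallel experiments, compared with DMSO control.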
In general terms: Immunoblotting shows a protein as a band on a membrane.

Experiment [10] has as its system HCC827. As to the kind of experiment: Inhibition of PI3K signalling in human HCC827 cells assessed as decrease in phosphorylation of GSKbeta at Ser9 at 1 to 4 uM incubated for 24 hrs by Western blot analysis. Type of experiment: cell-based. Particulars: dose 1-4 µM. An outline of the steps:
as §2

In experiment [11] the test system is HCC827. As to the kind of experiment: Inhibition of PI3K signalling in human HCC827 cells assessed as decrease in phosphorylation of mTOR at Ser2448 at 1 to 4 uM incubated for 24 hrs by Western blot analysis. Type of experiment: cell-based. The settings on record: dose 1-4 µM. An outline of the steps: as §2
In experiment [12] the test system is HCC827. As to the kind of experiment: Induction of cell cycle arrest in human HCC827 cells assessed as accumulation at G2 phase incubated for 24 hrs by […]PI assay. Type of experiment: functional, cell-based. The settings on record: dose 1-4 µM. Put shortly: (§3)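 HCC827 cells held 12 h in medium without FBS, then treated for 24 h. Fixed overnight in 70% ethanol and stained with propidium iodide plus RNase for 30 min in the dark at room temperature. Cell cycle distribution read by flow cytometry.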

In experiment [13] the test system is HCC827. As to the kind of experiment: Induction of cell cycle arrest in human HCC827 cells assessed as decrease in G1 phase incubated for 24 hrs by […]PI assay. Type of experiment: functional, cell-based. Particulars: dose 1-4 µM. An outline of the steps:
as §3

Experiment [14] has as its system HCC827. The experiment in a line: Induction of apoptosis in human HCC827 cells assessed as reduction in CHK1 expression at 1 to 4 uM incubated for 24 hrs by Western blot analysis. Type of experiment: functional, cell-based. The settings on record: dose 1-4 µM. Put shortly:
(§4)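 HCC827 cells treated with a range of compound concentrations for 24 h. Western blot for G2/M-associated proteins with GAPDH as loading control. Bands quantified by densitometry; mean ± SD, n = 3, compared with control.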

Experiment [15] deals with HCC827. The experiment in a line: Induction of apoptosis in human HCC827 cells assessed as reduction in p-CHK1 expression at 1 to 4 uM incubated for 24 hrs by Western blot analysis. Type of experiment: functional, cell-based. The settings on record: dose 1-4 µM. Put shortly:
as §4

The subject of experiment [16] is HCC827. The experiment in a line: Induction of apoptosis in human HCC827 cells assessed as reduction in c-Myc expression at 1 to 4 uM incubated for 24 hrs by Western blot analysis. Type of experiment: functional, cell-based. The settings on record: dose 1-4 µM. An outline of the steps: as §4
In experiment [17] the test system is HCC827. As to the kind of experiment: Induction of apoptosis in human HCC827 cells assessed as reduction in Cyclin-B1 expression at 1 to 4 uM incubated for 24 hrs by Western blot analysis. Type of experiment: functional, cell-based. The settings on record: dose 1-4 µM. Put shortly: as §4
For experiment [18], the system named is HCC827. The experiment in a line: Induction of apoptosis in human HCC827 cells assessed as upregulation of cleaved-PRAP by Western blot analysis. Type of experiment: functional, cell-based. Put shortly: (§5)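 HCC827 cells treated with a range of compound concentrations. Western blot for mitochondrial apoptosis proteins with GAPDH as loading control. Bands quantified by densitometry; mean ± SD, n = 3, compared with vehicle control.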

Experiment [19] deals with HCC827. The experiment in a line: Induction of apoptosis in human HCC827 cells assessed as upregulation of cleaved-caspase 9 by Western blot analysis. Type of experiment: functional, cell-based. An outline of the steps: as §5
In experiment [20] the test system is HCC827. As to the kind of experiment: Induction of apoptosis in human HCC827 cells assessed as upregulation of Bax by Western blot analysis. Type of experiment: functional, cell-based. An outline of the steps: as §5
Experiment [21] has as its system HCC827. The experiment in a line: Induction of apoptosis in human HCC827 cells assessed as downregulation of Bcl-2 by Western blot analysis. Type of experiment: functional, cell-based. Put shortly:
as §5

Experiment [22] concerns HCC827. As to the kind of experiment: Induction of apoptosis in human HCC827 cells assessed as late apoptotic cells at 1 uM incubated for 48 hrs by annexin V-FITC and propidium iodide staining based flow cytometry analysis (reference value: 0.56%). Type of experiment: functional.
Experiment [23] relates to HCC827. As to the kind of experiment: Induction of apoptosis in human HCC827 cells assessed as necrotic cells at 1 uM incubated for 48 hrs by annexin V-FITC and propidium iodide staining based flow cytometry analysis (reference value: 2.57%). Type of experiment: functional.
Experiment [24] relates to HCC827. The experiment in a line: Induction of apoptosis in human HCC827 cells assessed as viable cells at 2 uM incubated for 48 hrs by annexin V-FITC and propidium iodide staining based flow cytometry analysis (reference value: 94.16%). Type of experiment: functional. Particulars: read-out: Activity.
The subject of experiment [25] is HCC827. The experiment in a line: Induction of apoptosis in human HCC827 cells assessed as early apoptotic cells at 2 uM incubated for 48 hrs by annexin V-FITC and propidium iodide staining based flow cytometry analysis (reference value: 2.69%). Type of experiment: functional.
The test system of experiment [26] is HCC827. The experiment in a line: Induction of apoptosis in human HCC827 cells assessed as late apoptotic cells at 2 uM incubated for 48 hrs by annexin V-FITC and propidium iodide staining based flow cytometry analysis (reference value: 0.56%). Type of experiment: functional.
The test system of experiment [27] is HCC827. As to the kind of experiment: Induction of apoptosis in human HCC827 cells assessed as necrotic cells at 2 uM incubated for 48 hrs by annexin V-FITC and propidium iodide staining based flow cytometry analysis (reference value: 2.57%). Type of experiment: functional.
Experiment [28] relates to HCC827. The experiment in a line: Induction of apoptosis in human HCC827 cells assessed as viable cells at 4 uM incubated for 48 hrs by annexin V-FITC and propidium iodide staining based flow cytometry analysis (reference value: 94.16%). Type of experiment: functional. The settings on record: read-out: Activity.
Experiment [29] deals with HCC827. As to the kind of experiment: Induction of apoptosis in human HCC827 cells assessed as early apoptotic cells at 4 uM incubated for 48 hrs by annexin V-FITC and propidium iodide staining based flow cytometry analysis (reference value: 2.69%). Type of experiment: functional.
Experiment [30] deals with HCC827. The experiment in a line: Induction of apoptosis in human HCC827 cells assessed as late apoptotic cells at 4 uM incubated for 48 hrs by annexin V-FITC and propidium iodide staining based flow cytometry analysis (reference value: 0.56%). Type of experiment: functional.
The subject of experiment [31] is HCC827. The experiment in a line: Induction of apoptosis in human HCC827 cells assessed as necrotic cells at 4 uM incubated for 48 hrs by annexin V-FITC and propidium iodide staining based flow cytometry analysis (reference value: 2.57%). Type of experiment: functional.

Usually IC50 stands for the concentration at which inhibition is half-maximal. `CCC(=O)Nc1ccc(-c2ccc3ncn(Cc4ccc5c(c4)OCO5)c(=O)c3c2)cn1`: the IC50 in [1], in [2], in experiment [3] and in [4] was above 40 µM each time.

On to `Cn1c(=O)n(-c2ccc(C(C)(C)C#N)cc2)c2c3cc(-c4cnc5ccccc5c4)ccc3ncc21` [DACTOLISIB], for which the IC50 was determined as 0.53 µM in [1], 1.31 µM in experiment [2], 0.79 µM in experiment [3] and 0.29 µM in experiment [4].

On to `CCCCC(=O)Nc1ccc(-c2ccc3ncn(CCN4CCOCC4)c(=O)c3c2)cn1`, for which the 50% inhibitory concentration (IC50) in experiment [1] was 29 µM; in experiment [2], above 40 µM; in [3], above 40 µM; in experiment [4], above 40 µM.

Turning to `CCC(=O)Nc1ccc(-c2ccc3ncn(Cc4ccccc4)c(=O)c3c2)cn1`, the IC50 in [1], in experiment [2], in experiment [3] and in [4] was above 40 µM each time.

With `CC(C)(C)C(=O)Nc1ccc(-c2ccc3ncn(Cc4ccc5c(c4)OCO5)c(=O)c3c2)cn1`, the IC50 in experiment [1], in experiment [2], in experiment [3] and in experiment [4] was above 40 µM in each case.

In the case of `CCC(=O)Nc1ccc(-c2ccc3ncn(CCN4CCOCC4)c(=O)c3c2)cn1`, the IC50 in [1], in [2], in [3] and in experiment [4] was above 40 µM in each case.

In the case of `O=C(c1ccccc1)N(C(=O)c1ccccc1)c1ccc(-c2ccc3ncn(Cc4ccccc4)c(=O)c3c2)cn1`, the IC50 is 8.66 µM in experiment [5]; 1.12 µM in experiment [1]; 2.65 µM in [2]; 2.13 µM in experiment [3]; 2.01 µM in [4]; 0.072 µM in experiment [6]. Also, the Activity in experiment [7] was 11.77%; in experiment [12] it was “Dose-Dependent Effect”; in [13] it was “Dose-Dependent Effect”; in experiment [18], “Dose-Dependent Effect”; in experiment [19] it was “Dose-Dependent Effect”; in experiment [20] it was “Dose-Dependent Effect”. Also, the Activity in experiment [22] is given as 13.57%; in [23] it was 6.47%; in experiment [25], 19.16%; in [26] it was 15.63%; in [27], 6.66%; in experiment [29] it was 27.87%. The figures for the Activity in [30] and in experiment [31] were 11.28% and 6.05%, respectively. Further, in [8], the viability at 1 µM turned out to be 68.2%. Besides, the inhibition entry in [9], in [10] and in experiment [11] was “Active” in each case. The outcome in experiment [14], in [15], in [16], in [17] and in experiment [21] was Active. The viability at 2 µM in experiment [24] came to 58.5%. Also, in experiment [28], the viability at 4 µM is 54.8%.

As for `CC(C)(C)C(=O)Nc1ccc(-c2ccc3ncn(Cc4ccccc4)c(=O)c3c2)cn1`, the IC50 in experiment [1], in experiment [2], in experiment [3] and in [4] was above 40 µM throughout.

Regarding `CCC(=O)Nc1ccc(-c2ccc3ncn(CC(=O)N4CCOCC4)c(=O)c3c2)cn1`, the IC50 in experiment [1], in [2], in [3] and in experiment [4] was above 40 µM each time.
